# Laboratory results taken from ChEMBL document CHEMBL4513216, “Probing the Open Global Health Chemical Diversity Library for Multistage-Active Starting Points for Next-Generation Antimalarials” (ACS Infect Dis, 2020).
# Test: Toxicity liver stage against HepG2, at 10uM
# Format: cell-based
# Design: test concentration 10 uM, cell line HepG2-A16-CD81EGFP
# Settings: human, HepG2-A16-CD81EGFP cells; read-out: INHIBITION
# Summary of the method: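 Uninfected HepG2-A16-CD81EGFP cells, 3 × 10^3 per well, 1536-well, plated on prespotted compound at 10 μM final, parasite-free screening media added to match infected plates; puromycin 10 μM positive, DMSO 0.5% negative; run in parallel with 48 h PbLuc assay at 37 °C, 5% CO2; viability by CellTiter-Glo luminescence, normalized to controls.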
row,Structure (SMILES),cytotoxicity at 10 µM [%]
1,CC(=O)NCCC(Cc1ccccc1)c1ccco1 (stereo not given),-1.24
2,C/C(NC(=O)c1cccs1)=C1\C(=O)C[C@@H]2[C@H]1C2(C)C,-1.18
3,CC(C)(C)n1ncc2c(=O)n(CC(=O)NCCc3ccccc3)cnc21,-11.3
4,Cc1cc(NCCc2nc(C)cs2)nc(-c2cccnc2)n1,1.02
5,COc1ccccc1CN1C[C@@H](F)[C@@H](OCc2nc3cnccc3[nH]2)C1,-6.66
6,CCN(CC)CC[C@H]1CN(C(=O)C(C)(C)C)CC[C@H]1CC(=O)O,0.0915
7,O=C(c1cn(Cc2ccccc2)c2ncccc12)N1CCCCC1,1.2
8,COc1c(C(=O)N2CCNC(=O)C2)cnc2c1c(C)nn2C,6.26
9,CC(=O)N1CCN(c2cc(N3CCOCC3)cnn2)CC1,-7.09
10,O=C(Cc1cccs1)N1CC[C@H]2[C@H]1CCN2Cc1cccnc1,2.41
11,CC(=O)N1CCC2(C=C(C(=O)NC3CC3)c3ccccc32)CC1,4.59
12,COc1cc(CN2C[C@@H]3CNC(=O)[C@H](C)[C@@H]3C2)cc(OC)c1,0.405
13,O=C(c1ccc2c(c1)OCO2)N1C[C@H](OCC2CC2)[C@H]2COC[C@H]21,-166
14,COc1ncccc1C(=O)N1CCC(c2nnc(C3CC3)o2)CC1,3.61
15,CS(=O)(=O)N1CCN(C(=O)Cn2ccc3c(Cl)cccc32)CC1,20.6
16,O=C(O)c1nnn(Cc2cccc(C(F)(F)F)c2)c1-c1cccnc1,6.46
17,O=C1CC(c2ccc(C(=O)O)cc2)c2ncn(-c3cccc(F)c3)c2N1 (stereo not given),-4.74
18,CS(=O)(=O)N1CCCC12CCCN(S(=O)(=O)c1ccc(F)cc1)C2 (stereo not given),0.442
19,CN(C)c1nc2n(c(=O)n1)CCN2C(=O)Nc1ccc(Cl)cc1,6.36
20,NC(=O)c1sc2ccccc2c1C1CCN(S(=O)(=O)N2CCOCC2)C1 (stereo not given),11.8
21,Cc1cc(-c2ccc(=O)n(C3CCN(S(=O)(=O)N(C)C)CC3)n2)c(C)o1,6.54
22,O=C1NCc2ccccc2CC12CCN(Cc1ccncc1Cl)C2 (stereo not given),8.27

row,Structure (SMILES),cytotoxicity at 10 µM [%]
1,CC(NC(=O)N1CCC2(C1)OCCO2)c1ccc(F)cc1Cl (stereo not given),-5.16
2,CCc1nnc2n1CC(CNCc1nc(-c3ccsc3)no1)CC2 (stereo not given),-5.34
3,Cc1ccc(S(=O)(=O)NCc2[nH]ncc2Br)cc1F,12.6
4,COc1cccc(S(=O)(=O)NC(=O)C2CC(c3ccccc3)=NO2)c1 (stereo not given),3.73
5,Cc1cc(Cn2cncc(Br)c2=O)on1,15.2
6,CC(C)(C)OC(=O)N1CCC(NCc2cnn(C(C)(C)C)c2)CC1,4.85
7,COC(=O)c1cc(NC(=O)CCc2cscn2)ccc1C,-0.172
8,Cc1nc(NC2CCN(C(=O)C3CC3)CC2)c2cnn(C)c2n1,-2.13
9,Cc1noc(C)c1S(=O)(=O)N1CCC(n2cccn2)CC1,2.63
10,CN(Cc1nc(C(F)(F)F)cs1)C(=O)CCc1ccccn1,23.5
11,COC(=O)c1ccc(CN2CCC(c3noc(C)n3)CC2)s1,-1.51
12,CC(C)n1cnnc1CNC(=O)c1cnn(Cc2ccccc2)c1,0.536
13,COc1cc(C)ccc1OCCC(=O)N1CCC(C(N)=O)C1 (stereo not given),6.31
14,CNC(=O)COc1ccccc1CNC1CCc2nc(C)nn2C1 (stereo not given),6.56
15,c1ccc(CCN2CCc3c(ncn3C3CC3)C2)nc1,-1.43
16,CN(C)C1CCCN(C(=O)NCCNC(=O)C2CCCCC2)C1 (stereo not given),-1.69
17,CC(C)CC(C)NCc1cccnc1N1CCOCC1 (stereo not given),-4.22
18,Cc1cccc2ncnc(N3CCOC(C)C3)c12 (stereo not given),0.00648
19,COc1cc2c(cc1CNC(=O)Cc1ccc(C)nc1)OC(C)C2 (stereo not given),-6.47
20,CCN(CC(=O)Nc1cc(Cl)ccc1C)C(=O)c1cnccn1,-0.12
21,CC(Nc1cccc2c1OCCO2)C(=O)Nc1ccc(S(N)(=O)=O)cc1 (stereo not given),-3.93
22,NC(=O)c1ccc(C(=O)N2CCCCC2C2OCCO2)cc1 (stereo not given),-0.966

row,Structure (SMILES),cytotoxicity at 10 µM [%]
1,Cc1ncc(CN(C)C(=O)c2ccc(N3CCOCC3)c(F)c2)s1,5.66
2,CS(=O)(=O)NC(=O)c1cc(Cl)c2c(c1)OCCCO2,-4.94
3,CCN(CC)C(C)CNC(=O)c1cccnc1Oc1cccnc1 (stereo not given),-2.09
4,Cc1nc(C)n(CC2CCCCN2CCCS(N)(=O)=O)n1 (stereo not given),-3.73
5,CC(=O)c1cccc(OCCCC(=O)N(C)CC(N)=O)c1,17.3
6,CCCn1nnnc1CN1Cc2ccccc2CC1c1nnc(C)o1 (stereo not given),9.52
7,Cn1c(C(=O)N(CC(N)=O)C2CCCC2)cc(Cl)c1Cl,9.31
8,Cc1nc2cc(O)nn2c(C)c1CCC(=O)N(C)Cc1ccccc1,-141
9,COCCn1ccc(NC(=O)Nc2ccccn2)n1,3.18
10,NC(=O)CN(C(=O)c1c[nH]c2ncccc12)C1CCCC1,0.441
11,CC(O)CN(C)C(=O)Nc1ccn(-c2cccc(C(F)(F)F)c2)n1 (stereo not given),4.85
12,CNC(=O)NC(=O)C(C)N1CCCc2cc(OC)ccc2C1 (stereo not given),9.77
13,O=C(NCCn1ccnc1)c1cccc(Br)c1,9.3
14,CS(=O)(=O)NC1CCN(C(=O)COCc2ccccc2)CC1,-8.61
15,COc1cccc(-c2csc(Cn3ccc(=O)[nH]c3=O)n2)c1,3.57
16,CC(C)(C)c1ccc(=O)n(CN2CCCC(C(F)(F)F)C2)n1 (stereo not given),-2.19
17,CC(CNC(=O)NCc1ccc2c(c1)OCO2)CC1(C)OCCO1 (stereo not given),-6.78
18,COc1c(NC(=O)N(C)CCOc2ccccc2)c(C)nn1C,19.2
19,CCc1nn(C)c(CC)c1CNC(=O)Nc1cccc2c1CCN2C,-1.57
20,CCc1cc(N2CCC(NCc3ccc(C)o3)CC2)ncn1,2.84
21,COCC(=O)NCCc1ccc(I)s1,11.3
22,CN(C)C(=O)n1c(C(=O)NC(C)(C)CO)cc2c1c1ccccc1n2C,-76.2

row,Structure (SMILES),cytotoxicity at 10 µM [%]
1,CCOC(=O)c1coc(N2CCC(C(O)CC(C)C)CC2)n1 (stereo not given),5.78
2,CCN1CCN(C(=O)c2cc(-c3cccn3C)n[nH]2)[C@H]2CS(=O)(=O)C[C@H]21,-12.5
3,CCOC(=O)CC1(Nc2nc(C)nc3c2cnn3C)CCCCC1,5.03
4,COc1nccnc1N1CCN(Cc2cccc(F)c2)C(=O)C1,3.77
5,CCc1n[nH]c(C(=O)NCCn2ccnc2C)c1C,-9.29
6,COc1ccc(-c2n[nH]cc2CN(C)Cc2ccoc2)c(F)c1,-0.174
7,CSCC[C@H](NC(C)=O)c1nc(CC(C)C)n[nH]1,6.05
8,CC(=O)c1cc(CC(=O)NCc2ccsc2)cs1,2.29
9,Cn1ccnc1CCC1CCCCN1Cc1cnc(N2CCCC2)nc1 (stereo not given),1.43
10,CCc1nc(N)sc1C(=O)N1CCCC(COc2cccc(C)c2)C1 (stereo not given),-140
11,CC(C)=CCN1CCN(CCCOc2ccccc2)[C@H]2CS(=O)(=O)C[C@H]21,-8.34
12,Cc1nc2c(c(NCC(c3ccccc3C)N(C)C)n1)CCNC2 (stereo not given),19.2
13,CC(C)Cc1noc(-c2ccc(NCc3noc(C(C)C)n3)nc2)n1,0.178
14,Cn1cc2ncn([C@H]3CCN(Cc4ccccc4)C3)c(=O)c2n1,2.89
15,CNc1ncc(C(=O)N2CCC(CCc3ccccc3)CC2)cn1,13.1
16,COc1ccc(N2CCC(N3CCOC(C(F)(F)F)C3)CC2)cc1 (stereo not given),-20.5
17,CCC(C)(C)c1cc(-c2c(C)nn(CCO)c2C)c(C#N)c(N)n1,3.31
18,Cc1n[nH]c(C)c1CNC(=O)c1cn(CCC2CCCCN2)nn1 (stereo not given),1.61
19,O=C(CC1CCc2ccccc21)NCCSc1cnn[nH]1 (stereo not given),0.878
20,CC1CN(C)CCN1C(=O)c1ccn(-c2ccccc2Cl)n1 (stereo not given),-6.33
21,CN(Cc1ccccc1)C(=O)CN1CCCC(Cn2cncn2)C1 (stereo not given),-11.8
22,Cc1ccc(-c2cc(CNC(=O)N3CCC(O)CC3)on2)cc1,-4.62

row,Structure (SMILES),cytotoxicity at 10 µM [%]
1,CCS(=O)(=O)c1ccccc1N1CCC(NC(=O)C(C)C)CC1,-3.87
2,CC(C)(C)c1cc(C(=O)NCCN2CCCS2(=O)=O)[nH]n1,-8.16
3,CNc1nc(CNC(=O)Nc2cccc(C)c2Cl)cs1,-9.04
4,CCc1nnsc1C(=O)N1CCCC1c1c(C)nn(C)c1OC (stereo not given),-1.67
5,Cn1ccc(C(=O)NCc2ccccc2CN2CCCCC2)cc1=O,-2.51
6,CCn1cc(NC(=O)NCc2ccc3c(c2)OCO3)cn1,-1.1
7,Cc1cc(C(=O)NCC(C)N2CCc3ccccc32)on1 (stereo not given),-22.8
8,Cc1nc(C2CCCN(C(=O)c3cnn(C4CCCCC4)c3)C2)no1 (stereo not given),-6.37
9,CCOC(C)C(=O)NCc1ccc(N(C)C)cc1 (stereo not given),-13.3
10,COc1ccccc1CC1CCCN(CC(=O)NC2CC2)C1 (stereo not given),6.75
11,O=c1n(CCSCc2ccccc2Cl)nc2ccccn12,-7.68
12,O=C(NCc1ccc(Br)cc1)NCC1CCOC1 (stereo not given),-4.51
13,Cc1nc(-c2ccccc2)cc(C2CCNCC2)n1,3.78
14,Cc1nc(Nc2nnc(C)s2)cc(C2CCCN2)n1 (stereo not given),3.81
15,CC(C)N1CC[C@@H]2OC[C@H](C(=O)Nc3cccnc3)C[C@@H]2C1,15.7
16,Cn1ccnc1CN1CCN2C[C@H](OCc3ccccc3)C[C@H]2C1,9.37
17,CNC(=O)[C@H]1C[C@@H]2CN(Cc3cccnc3OC)C[C@@H]2N1C(C)=O,1.2
18,CN(C)C(=O)COC[C@@]12CCC[C@@H]1CN(C1CCCC1)C2,-13.2
19,COc1ccc(C[C@H]2CN(C3CCOCC3)CC[C@H]2OCC2CC2)cc1,-6.57
20,Cc1cccc(CN2CCc3ncnc(NC4CCC4)c3CC2)n1,-152
21,O=C(CN1CCN(CC(O)C2CC2)CC1)NCc1ccccc1 (stereo not given),6.03
22,CC(C)NC(=O)c1ccc2c(c1)C1(CCN(C(C)C)CC1)C(=O)N2,-7.47
